Published values of several laboratories.
pIC50: −log10 of the molar value.

SMILES | target or system | test | test system | conditions | measurement | result
Nc1nc(-c2ccc(NC(=O)Nc3ccc(-c4c[nH]c(N)n4)c(F)c3)cc2F)c[nH]1 |  | metabolic stability | human, liver microsomes | 5 µM, 1 h, pH 7.4 | compound remaining | > 80%
N=C(N)c1ccc(OCCCCCOc2ccc(C(=N)N)cc2)cc1 | L6 | cell growth or viability, resazurin |  | 70 h | pIC50 | 5.12
O=[N+]([O-])c1ccc(-c2nc3cccc(O)c3[nH]2)o1 | CEM-SS | cell growth or viability, resazurin |  | 72 h | CC50 | 90 µM
CCCC(=O)Nc1cccc(NC(=O)c2ccccc2Br)c1 |  | chemical stability | mouse, plasma | 5 µM, 5 h, pH 7.4 | compound remaining | 2%
CC(=O)c1ccc2c(c1)N(CCCN(C)C)c1ccccc1S2 | CEM-SS | cell growth or viability, XTT |  | 6 days | CC50 | 18 µM
COc1cccc2c1C(=O)c1c(O)c3c(c(O)c1C2=O)C[C@@](O)(C(=O)CO)C[C@@H]3O[C@H]1C[C@H](N)[C@H](O)[C@H](C)O1 | COLO 205 | cell growth or viability, MTT |  | 48 h | pIC50 | 6.30
Oc1c(-n2ccnn2)cnn1-c1cc(N2CCOCC2)ncn1 |  |  | female monkey, plasma | intravenous, 1 mg/kg | clearance | 11.7 mL/min/kg
CCC(=O)C[C@H](O)C[C@@H](C)C[C@H](NC(=O)[C@@H]1C[C@H](C)CN1C(=O)/C=C/[C@@H](C)CC)C(=O)N[C@H](C(=O)NC(C)(C)C(=O)N[C@@H](CC(C)C)C(=O)N[C@@H](CC(C)C)C(=O)NC(C)(C)C(=O)NC(C)(C)C(=O)NCCC(=O)N[C@@H](C)CN(C)C)[C@H](O)C(C)C | L6 | cell growth or viability, resazurin |  | 68 h | pIC50 | 6.59
Nc1ccn([C@@H]2CS[C@H](CO)O2)c(=O)n1 | HepG2.2.15 | cell growth or viability, MTT |  | 6 days | CC50 | > 1000 µM
Nc1nc(-c2cc(F)cc(NC(=O)Nc3cc(F)cc(-c4c[nH]c(N)n4)c3)c2)c[nH]1 |  | metabolic stability | human, liver microsomes | 5 µM, 1 h, pH 7.4 | compound remaining | > 80%
C=C(C)[C@H](CC=C(C)C)Cc1c(O)cc(O)c2c1O[C@H](c1ccccc1O)CC2=O | COLO 205 | cell growth or viability, MTT |  | 48 h | pIC50 | 4.55
O=C(CCCO)N1N=C(c2c(-c3ccc(Cl)cc3)c3ccccc3[nH]c2=O)CC1c1ccc(Cl)cc1 (stereo not drawn) |  | metabolic stability | human, liver microsomes | 1 µM, 10 min, pH 7.4 | compound remaining | 52%
